The subject of experiment [1] is SH-SY5Y. In words: Antioxidant activity in human SH-SY5Y cells assessed as increase in GSH level at 20 uM by MCB probe based assay relative to control. It counts as functional. As to conditions: TDE = time-dependent effect. The gist of the method: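 SH-SY5Y cells (DMEM, 10% FBS, 37 °C, 5% CO2) seeded at 2 x 10^4 cells/well and grown 24 h. Treated with 20 µM compound for 3-24 h. Then 50 µM monochlorobimane in PBS for 30 min at 37 °C. GSH fluorescence read at ex 360/em 465 nm, as % of control cells. Mean ± SD of three independent experiments.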

The test system of experiment [2] is SH-SY5Y. In words: Iron chelating activity in human SH-SY5Y cells assessed as reduction in FeSO4/H2O2-induced reactive oxygen species formation at 10 to 20 uM after 30 mins by DCFH-DA probe based fluorescence assay. It counts as functional, cell-based. The essentials: (§1)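 SH-SY5Y cells seeded at 3 x 10^4 cells/well and preloaded with DCFH-DA (10 µg/mL, 30 min, room temperature). Then given compound (5, 10, 20 µM) with FeSO4/H2O2 or CuSO4/H2O2 for 30 min; metal 25 µM and H2O2 100 µM per figure legend. Fluorescence read at ex 485/em 535 nm, arbitrary units. Mean ± SD of three experiments.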

Experiment [3] has as its system Mus musculus. In words: In vivo inhibition of COX-1 activity in carrageenan-induced Swiss mouse serum at 100 umol/kg, po pretreated for 1 hr followed by carrageenan challenge after 3 hrs by ELISA relative to control. It counts as functional. The essentials:
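Male Swiss mice given oral drug (100 µmol/kg) or vehicle 1 h before intraplantar carrageenan (legend: 400 µg/paw). At 3 h, animals anaesthetised with chloral hydrate and cardiac blood taken. Serum separated (1500 rpm, 20 min) and frozen at -70 °C. COX-1, COX-2 and 5-LOX measured by specific sandwich ELISA at 450 nm. Expressed as % enzymatic activity, mean ± SEM, n=8.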

In experiment [4] the test system is SH-SY5Y. Nature of the experiment: Neuroprotective activity in human SH-SY5Y cells assessed as reduction in amyloid beta (1 to 42)-induced reactive oxygen species formation at 20 uM after 3 hrs by DHE probe based fluorescence microscopic method. The class given is functional, cell-based. The gist of the method: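 SH-SY5Y cells on 8-well slides (1x10^4/well, 24 h) treated 3 h with compound (20 µM) and Aβ1-42 oligomers (10 µM) at 37 °C. Stained with dihydroethidium (10 µM, 30 min, dark), then 1 h in serum-free DMEM. Fluorescence imaged by microscopy; four random fields of 50–100 cells quantified in arbitrary units.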

The test system of experiment [5] is Mus musculus. Nature of the experiment: Anti-inflammatory activity in Swiss mouse assessed as reduction in carrageenan-induced paw edema at 100 umol/kg, po pretreated for 1 hr followed by carrageenan challenge after 3 hrs by plethysmometer. It counts as functional, organism-based. The gist of the method: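 Adult male Swiss mice (22-28 g), fasted overnight, given vehicle (DMSO 2% in sterile saline) or 100 µmol/kg orally 1 h before intraplantar carrageenan. Methods give 400 µg/20 µl and n=10 per group; figure legend gives 100 µg/paw and n=8. Right hind paw volume read by plethysmometer at 1, 3 and 5 h. Reported as change in µL from basal volume, mean ± SEM.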

Experiment [6] concerns the target Acetylcholinesterase (Electrophorus electricus) (UniProt O42275). In words: Inhibition of Electrophorus electricus AChE at 30 uM using acetylthiocholine iodide as substrate pretreated for 10 mins followed by substrate addition measured at 12 secs interval for 5 mins by Ellman's method relative to control. The essentials: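 Enzyme (0.5 U/mL) with DTNB (10 mM) in 0.1 M sodium phosphate pH 7.4; compound at 30 μM preincubated 10 min, then acetylthiocholine or butyrylthiocholine iodide added ([…]); A412 read every 12 s for 5 min. Velocity as percent of vehicle control; means and pooled SD from 2-4 experiments in triplicate. DMSO ≤0.2% final.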

Experiment [7] in a line: Metal chelating activity assessed as absorption maximum for compound-Fe2+ complex formation at 75 uM after 30 mins by UV-Vis spectrophotometric method (reference value: 237.2 nanometer). The class given is functional. The essentials: (§2)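 UV-Vis spectra in ethanol of compound at 75 µM alone or after 30 min incubation with CuSO4, FeSO4, FeCl3 or ZnCl2 (150 µM). Absorption maxima recorded.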

Experiment [8] can be described thus: Metal chelating activity assessed as absorption maximum for compound-Cu2+ complex formation at 75 uM after 30 mins by UV-Vis spectrophotometric method (reference value: 237.2 nanometer). It counts as functional. The essentials:
as §2

Experiment [9] has as its target Acetylcholinesterase (Electrophorus electricus, UniProt O42275). Nature of the experiment: Non-competitive inhibition of Electrophorus electricus AChE using acetylthiocholine iodide as substrate pretreated for 10 mins followed by substrate addition measured at 12 secs interval for 5 mins by Ellman's method.
The nature of experiment [10]: Selectivity ratio of IC50 for equine serum BuChE to IC50 Electrophorus electricus AChE.
In experiment [11] the target is T1, Nuclear factor erythroid 2-related factor 2 (Homo sapiens) (UniProt Q16236).
T1 sequence (whole entry): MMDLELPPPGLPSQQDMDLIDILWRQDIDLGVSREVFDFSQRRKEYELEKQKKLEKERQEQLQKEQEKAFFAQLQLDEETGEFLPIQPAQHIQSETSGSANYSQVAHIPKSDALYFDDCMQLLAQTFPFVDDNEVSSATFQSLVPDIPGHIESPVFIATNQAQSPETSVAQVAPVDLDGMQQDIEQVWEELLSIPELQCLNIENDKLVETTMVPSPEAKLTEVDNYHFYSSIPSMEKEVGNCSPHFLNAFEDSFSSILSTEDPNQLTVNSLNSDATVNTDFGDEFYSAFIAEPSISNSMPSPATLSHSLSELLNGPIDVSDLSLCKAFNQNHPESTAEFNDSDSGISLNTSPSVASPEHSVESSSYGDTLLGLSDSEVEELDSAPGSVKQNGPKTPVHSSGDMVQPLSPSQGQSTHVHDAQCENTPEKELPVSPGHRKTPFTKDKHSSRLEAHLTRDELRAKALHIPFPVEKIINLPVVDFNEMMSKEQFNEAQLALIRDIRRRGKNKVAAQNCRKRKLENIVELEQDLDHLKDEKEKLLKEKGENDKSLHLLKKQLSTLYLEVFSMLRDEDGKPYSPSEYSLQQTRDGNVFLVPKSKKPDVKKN
In words: Induction of Nrf2 nuclear translocation in human SH-SY5Y cells assessed as Nrf2 binding to antioxidant response element at 20 uM measured after 1 to 6 hrs by TransAM ELISA. To be noted: TDE = time-dependent effect. It counts as cell-based. The essentials:
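SH-SY5Y cells seeded at 2×10^6 per 60 mm dish, grown 24 h, then given 20 µM compound for 1-6 h at 37 °C. Nuclear extracts prepared by kit. 20 µg nuclear protein tested for Nrf2 DNA binding by TransAM Nrf2 immunoassay. Expressed as % of control cells; mean ± SD of three experiments. Nrf2-transfected COS-7 cells served as positive control.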

The test system of experiment [12] is SH-SY5Y. In words: Copper chelating activity in human SH-SY5Y cells assessed as reduction in CuSO4/H2O2-induced reactive oxygen species formation at 10 to 20 uM after 30 mins by DCFH-DA probe based fluorescence assay. The class given is functional, cell-based. The essentials:
as §1

Active and inactive are the calls of the source. No cut-off for these calls is given here.

Sequence of Acetylcholinesterase (O42275 whole entry): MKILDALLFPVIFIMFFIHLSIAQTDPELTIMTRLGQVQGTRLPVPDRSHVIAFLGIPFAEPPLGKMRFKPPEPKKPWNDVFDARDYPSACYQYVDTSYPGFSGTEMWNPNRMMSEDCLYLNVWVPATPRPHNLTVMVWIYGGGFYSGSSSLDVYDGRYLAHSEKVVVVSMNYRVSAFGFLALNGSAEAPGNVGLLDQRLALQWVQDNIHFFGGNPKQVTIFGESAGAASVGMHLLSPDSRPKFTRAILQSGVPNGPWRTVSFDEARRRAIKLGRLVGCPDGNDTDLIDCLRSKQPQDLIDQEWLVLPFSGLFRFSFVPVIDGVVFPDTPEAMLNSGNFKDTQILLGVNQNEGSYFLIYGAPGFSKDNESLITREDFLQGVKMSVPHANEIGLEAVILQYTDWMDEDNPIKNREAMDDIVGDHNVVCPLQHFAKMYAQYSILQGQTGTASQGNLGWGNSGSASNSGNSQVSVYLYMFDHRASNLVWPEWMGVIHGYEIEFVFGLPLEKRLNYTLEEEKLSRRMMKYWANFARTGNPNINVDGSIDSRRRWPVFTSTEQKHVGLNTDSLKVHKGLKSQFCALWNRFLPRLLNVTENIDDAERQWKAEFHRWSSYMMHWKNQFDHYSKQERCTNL
Sequence of Acetylcholinesterase (Electrophorus electricus) (O42275 24-633 limits assumed): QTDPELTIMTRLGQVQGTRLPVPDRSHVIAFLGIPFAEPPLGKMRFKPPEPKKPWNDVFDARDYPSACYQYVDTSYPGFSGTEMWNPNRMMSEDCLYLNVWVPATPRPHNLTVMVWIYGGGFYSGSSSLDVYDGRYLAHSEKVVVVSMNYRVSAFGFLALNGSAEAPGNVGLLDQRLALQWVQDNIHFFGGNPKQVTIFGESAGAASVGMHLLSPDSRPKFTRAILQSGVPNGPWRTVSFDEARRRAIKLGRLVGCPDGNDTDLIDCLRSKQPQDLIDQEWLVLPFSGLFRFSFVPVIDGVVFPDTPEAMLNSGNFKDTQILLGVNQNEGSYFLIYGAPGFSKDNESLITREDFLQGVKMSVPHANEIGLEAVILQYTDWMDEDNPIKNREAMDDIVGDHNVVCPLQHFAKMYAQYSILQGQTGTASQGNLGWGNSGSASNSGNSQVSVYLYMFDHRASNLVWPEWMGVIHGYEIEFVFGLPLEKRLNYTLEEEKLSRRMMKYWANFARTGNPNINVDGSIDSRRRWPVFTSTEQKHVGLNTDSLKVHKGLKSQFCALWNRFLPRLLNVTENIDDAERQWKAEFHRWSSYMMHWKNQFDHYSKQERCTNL

Take `COc1cc(/C=C/C(=O)OCC2CCN(Cc3ccccc3)CC2)ccc1O`: the Activity entry is “Tde” in experiment [1], 249 nm in [7], 248 nm in [8] and “Tde” in experiment [11]. For the same compound, the outcome in experiment [2], in experiment [4], in experiment [5] and in experiment [12] was Active. The inhibition in vivo at 100 µmol/kg in experiment [3] came out at 40%. Further, in experiment [6], the inhibition was 50%. Further, in [9], the Ki came out at 1.04 µM. Besides, the Ratio IC50 in experiment [10] turned out to be 53.

These data come from ChEMBL document CHEMBL4038269, “Design, synthesis and evaluation of novel feruloyl-donepezil hybrids as potential multitarget drugs for the treatment of Alzheimer's disease” (Eur J Med Chem, 2017).
